Source: ChEMBL document CHEMBL1150422, “Diarylmethyloxime and hydrazone derivatives with 5-indolyl moieties as potent inhibitors of tubulin polymerization” (Bioorg Med Chem, 2008)

Assays:
Bos taurus [1] = species: Bos taurus; experiment: Inhibition of calf brain tubulin polymerization at 20 uM after 20 mins
How it was run: (§1)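 Microtubule protein (1.0 mg/mL) in 0.1 M MES, 1 mM EGTA, 1 mM MgCl₂, 1 mM β-ME, 1.5 mM GTP, pH 6.7 was preincubated with ligand for 30 min at 20 °C, then cooled on ice for 10 min. Assembly was triggered by moving from 4 °C to 37 °C. Inhibition was measured turbidimetrically at 450 nm after 20 min against a no-ligand control.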

HeLa = experiment: Cytotoxicity against human HeLa cells after 72 hrs by XTT method; format: functional, cell-based
HT-29 = experiment: Cytotoxicity against human HT29 cells after 72 hrs by XTT method; format: functional, cell-based; conditions: HT-29, 72 h
How it was run: (§2)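 Cells were seeded in exponential growth per well: HeLa 1.5 × 10³, HT-29 3 × 10³, A-549 5 × 10³, HL-60 3 × 10³. Adherent lines were left to attach for 24 h at 37 °C in 5% CO₂. Cells were exposed to a range of compound concentrations for 72 h. XTT/PMS reagent was then added for 4 h, and absorbance was read at 490 nm against a 655 nm reference. IC50 is the concentration giving 50% inhibition of proliferation.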

A549 = experiment: Cytotoxicity against human A549 cells after 72 hrs by XTT method; format: functional, cell-based; conditions: A549, 72 h
HL-60 = experiment: Cytotoxicity against human HL60 cells after 72 hrs by XTT method; format: functional, cell-based; conditions: HL-60, 72 h; how it was run: as §2
Bos taurus [2] = species: Bos taurus; experiment: Inhibition of calf brain tubulin polymerization at 30 uM after 20 mins; how it was run: as §1
[3] = Inhibition of calf brain tubulin polymerization after 20 mins; set-up: species or system Bos taurus
How it was run: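 Turbidity at 450 nm was followed using 1.0 mg/mL microtubule protein in 0.1 M MES, 1 mM EGTA, 1 mM MgCl₂, 1 mM β-ME, 1.5 mM GTP, pH 6.7, with a ligand-free control. Samples were preincubated for 30 min at 20 °C, iced for 10 min, and assembly was started by shifting from 4 °C to 37 °C. IC50 was read graphically at 20 min. At least two independent experiments used different protein preparations.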

Bos taurus [4] = species: Bos taurus; experiment: Inhibition of calf brain tubulin polymerization at 40 uM after 20 mins; how it was run: as §1

In the case of `CCn1ccc2cc(/C(=N\OC(C)=O)c3cc(OC)c(OC)c(OC)c3)ccc21`, the inhibition (Bos taurus [1]) is reported as 26%, the IC50 (HeLa) is reported as > 1000 nM and the IC50 (HT-29) is reported as > 1000 nM. For the same compound, the IC50 (A549) was > 10000 nM and the IC50 (HL-60) was > 1000 nM.

With `COc1cc(/C(=N/OC(=O)OC(C)(C)C)c2ccc3c(ccn3C)c2)cc(OC)c1OC` the inhibition (Bos taurus [1]) was 10%, the IC50 (HeLa) was > 1000 nM and the IC50 (HT-29) was > 1000 nM. For the same compound, the IC50 (A549) was > 10000 nM and the IC50 (HL-60) was > 1000 nM.

In the case of `COc1cc(/C(=N/NC(C)=O)c2ccc3c(ccn3C)c2)cc(OC)c1OC`, the inhibition (Bos taurus [2]) is reported as 14%, the IC50 (HeLa) is reported as 2300 nM and the IC50 (A549) is reported as > 10000 nM. The IC50 (HL-60) was > 1000 nM.

`CCn1ccc2cc(C(=O)c3cc(OC)c(OC)c(OC)c3)ccc21` gave an inhibition (Bos taurus [1]) of 95%, an IC50 [3] of 5700 nM and an IC50 (HeLa) of 16 nM. For the same compound, the IC50 (A549) was 140 nM and the IC50 (HL-60) was 34 nM.

For `CCn1ccc2cc(C(OC(C)=O)c3cc(OC)c(OC)c(OC)c3)ccc21` (stereo unspecified), the inhibition (Bos taurus [1]) was 0%, the IC50 (HeLa) was > 1000 nM and the IC50 (HT-29) was > 1000 nM. For the same compound, the IC50 (A549) was > 10000 nM and the IC50 (HL-60) was > 10000 nM.

With `CN/N=C(/c1cc(OC)c(OC)c(OC)c1)c1ccc2c(ccn2C)c1` the inhibition (Bos taurus [1]) was 20%, the IC50 (HeLa) was > 1000 nM and the IC50 (HT-29) was > 1000 nM. For the same compound, the IC50 (A549) was > 1000 nM and the IC50 (HL-60) was > 1000 nM.

`COc1cc(C(=O)c2ccc3c(ccn3C)c2)cc(OC)c1OC` gave an inhibition (Bos taurus [4]) of 98%, an IC50 [3] of 7900 nM and an IC50 (HeLa) of 34 nM. It also gave an IC50 (A549) of 120 nM.

In the case of `CCn1ccc2cc(/C(=N\O)c3cc(OC)c(OC)c(OC)c3)ccc21`, the inhibition (Bos taurus [1]) is reported as 87%, the IC50 [3] is reported as 5900 nM and the IC50 (HeLa) is reported as > 1000 nM. For the same compound, the IC50 (HT-29) was > 1000 nM, the IC50 (A549) was > 10000 nM and the IC50 (HL-60) was > 1000 nM.

With `COc1cc(/C(=N/N)c2ccc3c(ccn3C)c2)cc(OC)c1OC` the inhibition (Bos taurus [2]) was 35% and the IC50 (HL-60) was > 10000 nM.

With `COc1cc(/C(=N/O)c2ccc3c(ccn3C)c2)cc(OC)c1OC` the inhibition (Bos taurus [2]) was 82%, the IC50 [3] was 1800 nM and the IC50 (HeLa) was 360 nM. The IC50 (HT-29) was 330 nM, the IC50 (A549) was > 10000 nM and the IC50 (HL-60) was 110 nM.

In the case of `COc1cc(C(OC(C)=O)c2ccc3c(ccn3C)c2)cc(OC)c1OC` (stereo unspecified), the inhibition (Bos taurus [1]) is reported as 41%, the IC50 (HeLa) is reported as 6.4 nM and the IC50 (HT-29) is reported as 260 nM. The IC50 (A549) was > 10000 nM and the IC50 (HL-60) was 240 nM.

With `CCn1ccc2cc(/C(=N\N)c3cc(OC)c(OC)c(OC)c3)ccc21` the inhibition (Bos taurus [2]) was 7%, the IC50 (HeLa) was > 1000 nM and the IC50 (HT-29) was > 1000 nM. For the same compound, the IC50 (A549) was > 10000 nM and the IC50 (HL-60) was > 1000 nM.

Work on `COc1ccc(C(=O)c2cc(OC)c(OC)c(OC)c2)cc1O` [PHENSTATIN] yielded an inhibition (Bos taurus [1]) of 97%, an IC50 [3] of 2500 nM and an IC50 (HeLa) of 30 nM. It also gave an IC50 (HT-29) of 30 nM, an IC50 (A549) of 300 nM and an IC50 (HL-60) of 1800 nM.

With `COc1cc(/C(=N\OC(C)=O)c2ccc3c(ccn3C)c2)cc(OC)c1OC` the inhibition (Bos taurus [1]) was 41% and the IC50 (HL-60) was > 10000 nM.

With `COc1cc(/C(=N/OC(C)=O)c2ccc3c(ccn3C)c2)cc(OC)c1OC` the inhibition (Bos taurus [1]) was 38% and the IC50 (HL-60) was > 10000 nM.

In the case of `COc1ccc(/C=C\c2cc(OC)c(OC)c(OC)c2)cc1O` [COMBRETASTATIN A4], the IC50 [3] is reported as 3000 nM and the IC50 (HT-29) is reported as 2 nM.

With `CCn1ccc2cc(/C(=N/OC(C)=O)c3cc(OC)c(OC)c(OC)c3)ccc21` the inhibition (Bos taurus [1]) was 54%, the IC50 (HeLa) was > 10000 nM and the IC50 (HT-29) was > 10000 nM. The IC50 (A549) was > 10000 nM and the IC50 (HL-60) was > 1000 nM.

`COc1cc(/C(=N\O)c2ccc3c(ccn3C)c2)cc(OC)c1OC` gave an inhibition (Bos taurus [1]) of 23%.

In the case of `COc1cc(/C(=N\OC(=O)OC(C)(C)C)c2ccc3c(ccn3C)c2)cc(OC)c1OC`, the inhibition (Bos taurus [1]) is reported as 17%, the IC50 (HeLa) is reported as > 1000 nM and the IC50 (HT-29) is reported as > 1000 nM. The IC50 (A549) was > 1000 nM and the IC50 (HL-60) was > 1000 nM.

In the case of `COc1cc(C(O)c2ccc3c(ccn3C)c2)cc(OC)c1OC` (stereo unspecified), the inhibition (Bos taurus [1]) is reported as 86%, the IC50 [3] is reported as 18000 nM and the IC50 (HeLa) is reported as > 1000 nM. For the same compound, the IC50 (HT-29) was > 1000 nM, the IC50 (A549) was > 10000 nM and the IC50 (HL-60) was > 10000 nM.

With `CCn1ccc2cc(C(O)c3cc(OC)c(OC)c(OC)c3)ccc21` (stereo unspecified) the inhibition (Bos taurus [1]) was 42%, the IC50 (HeLa) was > 1000 nM and the IC50 (HT-29) was > 1000 nM. The IC50 (A549) was > 10000 nM and the IC50 (HL-60) was > 10000 nM.
